Data as given in ChEMBL document CHEMBL4680209, “Design, synthesis, and evaluation of new 2-(quinoline-4-yloxy)acetamide-based antituberculosis agents” (Eur J Med Chem, 2020).
Values after ≈ are worked out from the molar mass of the structure shown.

Assays:
[1] = tested on: Mycobacterium tuberculosis H37Rv; assay: Inhibition of Mycobacterium tuberculosis H37Rv ATCC 27294 QcrB assessed as reduction in bacterial growth by resazurin reduction microplate assay
How it was run: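 REMA in Middlebrook 7H9 with 10% ADC and 5% DMSO. Compounds come from 2 mg/mL DMSO stocks as 10-point 2-fold serial dilutions, with a top concentration of 5–40 µg/mL set by solubility. MIC is the lowest concentration preventing resazurin blue-to-pink conversion. Three independent experiments; the modal or highest value is reported, in µM.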

[2] = tested on: RAW264.7; assay: Inhibition of Mycobacterium tuberculosis H37Rv ATCC 27294 QcrB infected in mouse RAW264.7 cells assessed as colony forming unit at 5 uM measured after 5 days (reference value: 4.66 +/- 0.23 log10CFU); format: cell-based; settings: time 5.0 day
[3] = Cytotoxicity against African green monkey Vero cells assessed as reduction in cell viability measured after 72 hrs by MTT assay; format: cell-based; settings: chlorocebus sabaeus
How it was run: (§1)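 Vero (2×10^3 cells/well) or HepG2 (4×10^3 cells/well) grown in DMEM with 10% inactivated FBS, gentamicin and amphotericin B, seeded 24 h, then exposed to compound at 1, 5 and 20 µM (2% DMSO) for 72 h at 37 °C, 5% CO2. MTT (5 mg/mL) added for 4 h; absorbance 570/655 nm. Viability relative to 2% DMSO control wells; CC50 derived.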

[4] = Cytotoxicity against African green monkey Vero cells assessed as reduction in cell viability measured after 72 hrs by neutral red uptake assay; format: cell-based; settings: chlorocebus sabaeus
How it was run: (§2)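 Vero (2×10^3 cells/well) or HepG2 (4×10^3 cells/well) in DMEM with 10% inactivated FBS, seeded 24 h, treated at 1, 5 and 20 µM in 2% DMSO for 72 h at 37 °C, 5% CO2. After PBS wash, neutral red (25 µg/mL, serum-free medium) for 3 h; dye extracted with acetic acid/EtOH/water (1:50:49) for 30 min; absorbance 562 nm; viability versus 2% DMSO controls.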

[5] = Cytotoxicity against human HepG2 cells assessed as reduction in cell viability measured after 72 hrs by MTT assay; format: cell-based; how it was run: as §1
[6] = Intrinsic clearance in human liver S9 fraction at 2 uM measured after 30 mins in presence of NADPH by HPLC-MS analysis; format: ADME, subcellular; settings: read-out: CLH
How it was run: (§3)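 Compound at 2 µM incubated at 37°C with 1 mg/mL human liver S9 fraction (9,000 × g post-mitochondrial supernatant) containing NADPH. Remaining compound quantified by HPLC-MS/MS at 0, 5, 15 and 30 min to give in vitro disappearance half-life and intrinsic clearance (mL/min/kg). Verapamil served as positive control.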

[7] = Half life in human liver S9 fraction at 2 uM measured after 30 mins in presence of NADPH by HPLC-MS analysis; format: ADME, subcellular; how it was run: as §3
[8] = Cytotoxicity against human HepG2 cells assessed as reduction in cell viability measured after 72 hrs by neutral red uptake assay; format: cell-based; how it was run: as §2
[9] = Ratio of MIC for inhibition of Mycobacterium tuberculosis H37Rv ATCC 27294 QcrB assessed as reduction in bacterial growth to MIC for inhibition of Mycobacterium tuberculosis PT12 clinical isolate QcrB assessed as reduction in bacterial growth
[10] = Ratio of MIC for inhibition of Mycobacterium tuberculosis H37Rv ATCC 27294 QcrB assessed as reduction in bacterial growth to MIC for inhibition of Mycobacterium tuberculosis PT20 clinical isolate QcrB assessed as reduction in bacterial growth
[11] = Ratio of MIC for inhibition of Mycobacterium tuberculosis H37Rv ATCC 27294 QcrB assessed as reduction in bacterial growth to MIC for inhibition of Mycobacterium tuberculosis PT2 clinical isolate QcrB assessed as reduction in bacterial growth

Row | SMILES | MIC [1] | further results
1 | COc1ccc2nc(C)cc(OCC(=O)c3ccc(-c4ccccc4)cc3)c2c1 | 13 µM (≈ 4.98 µg/mL) | –
2 | COc1ccc2nc(C)cc(OCC(=O)c3ccccc3)c2c1 | 1.3 µM (≈ 0.4 µg/mL) | Activity [2]: 4.06 log10CFU; CC50 at 72 h [3]: > 20 µM; CC50 at 72 h [4]: > 20 µM; CC50 at 72 h [5]: > 20 µM; CLint scaled at 2 µM [6]: 7.1 mL/min/kg; half-life at 2 µM [7]: 87.5 min; CC50 at 72 h [8]: > 20 µM
3 | COc1ccc2nc(C)cc(OCCc3ccccc3)c2c1 | 34.1 µM (≈ 10 µg/mL) | –
4 | COc1cccc(COc2cc(C)nc3ccc(OC)cc23)c1 | 32.3 µM (≈ 9.99 µg/mL) | –
5 | COc1ccc2nc(C)cc(OCC(=O)c3ccc(C)cc3)c2c1 | 15.6 µM (≈ 5.01 µg/mL) | –
6 | COc1ccc2nc(C)cc(OCC(=O)c3ccc(Br)cc3)c2c1 | 14.6 µM (≈ 5.64 µg/mL) | –
7 | COc1ccc2nc(C)cc(OCC(=O)c3ccc(Cl)c(Cl)c3)c2c1 | 6.6 µM (≈ 2.48 µg/mL) | –
8 | COc1ccc2nc(C)cc(OCc3ccc(C(C)(C)C)cc3)c2c1 | 3.7 µM (≈ 1.24 µg/mL) | –
9 | COc1ccc2nc(C)cc(OCC(=O)c3ccc(CC(C)C)cc3)c2c1 | 6.9 µM (≈ 2.51 µg/mL) | –
10 | COc1cc(COc2cc(C)nc3ccc(OC)cc23)cc(OC)c1 | 29.5 µM (≈ 10 µg/mL) | –
11 | COc1ccc(C(=O)COc2cc(C)nc3ccc(OC)cc23)cc1 | 7.4 µM (≈ 2.5 µg/mL) | –
12 | COc1ccc2nc(C)cc(OCc3ccc4c(c3)OCO4)c2c1 | 30.9 µM (≈ 9.99 µg/mL) | –
13 | COc1ccc2nc(C)cc(OCc3cccc(F)c3)c2c1 | 16.8 µM (≈ 5 µg/mL) | –
14 | COc1ccc2nc(C)cc(OCc3ccc(Cl)cc3)c2c1 | 15.9 µM (≈ 4.99 µg/mL) | –
15 | COc1ccc2nc(C)cc(OCc3cccc(C(F)(F)F)c3)c2c1 | 7.2 µM (≈ 2.5 µg/mL) | –
16 | CO[C@H]1/C=C/O[C@@]2(C)Oc3c(C)c(O)c4c(O)c(c(/C=N/N5CCN(C)CC5)c(O)c4c3C2=O)NC(=O)/C(C)=C\C=C\[C@H](C)[C@H](O)[C@@H](C)[C@@H](O)[C@@H](C)[C@H](OC(C)=O)[C@@H]1C | 0.05 µM (≈ 0.0411 µg/mL) | –
17 | COc1ccc2nc(C)cc(OC(C)C(=O)c3ccccc3)c2c1 (stereo unspecified) | 31.1 µM (≈ 9.99 µg/mL) | –
18 | NNC(=O)c1ccncc1 | 2.3 µM (≈ 0.315 µg/mL) | –
19 | COc1ccc2nc(C)cc(OCc3ccc(Cl)c(Cl)c3)c2c1 | 0.3 µM (≈ 0.104 µg/mL) | Activity [2]: 3.8 log10CFU; CC50 at 72 h [3]: > 20 µM; CC50 at 72 h [4]: > 20 µM; CC50 at 72 h [5]: 14.4 µM; CLint scaled at 2 µM [6]: 12.6 mL/min/kg; half-life at 2 µM [7]: 30.6 min; CC50 at 72 h [8]: 14.9 µM

Row | SMILES | MIC [1] | further results
20 | COc1ccc2nc(C)cc(OCc3ccc([N+](=O)[O-])cc3)c2c1 | 30.8 µM (≈ 9.99 µg/mL) | –
21 | COc1ccc2nc(C)cc(OCc3ccc4ccccc4c3)c2c1 | 7.6 µM (≈ 2.5 µg/mL) | –
22 | COc1ccc2nc(C)cc(OCc3ccc(Br)cc3)c2c1 | 13.9 µM (≈ 4.98 µg/mL) | –
23 | COc1ccc2nc(C)cc(OCC(=O)c3cccc(Cl)c3)c2c1 | 1.8 µM (≈ 0.615 µg/mL) | Activity [2]: 3.8 log10CFU; CC50 at 72 h [3]: > 20 µM; CC50 at 72 h [4]: > 20 µM; Ratio [9]: 1.9; CC50 at 72 h [5]: > 20 µM; CLint scaled at 2 µM [6]: 7.7 mL/min/kg; half-life at 2 µM [7]: 78.2 min; Ratio [10]: 1.9; CC50 at 72 h [8]: > 20 µM; Ratio [11]: 1.9
24 | COc1ccc2nc(C)cc(OCc3ccc(F)c(F)c3)c2c1 | 3.9 µM (≈ 1.23 µg/mL) | –
25 | COc1ccc2nc(C)cc(OCc3ccc(F)cc3)c2c1 | 16.8 µM (≈ 5 µg/mL) | –
26 | COc1ccc2nc(C)cc(OCc3cccc(Cl)c3Cl)c2c1 | 28.7 µM (≈ 9.99 µg/mL) | –
27 | COc1ccc2nc(C)cc(OCc3cccc(Cl)c3)c2c1 | 7.9 µM (≈ 2.48 µg/mL) | –
28 | COc1ccc2nc(C)cc(OCC(=O)c3ccccc3OC)c2c1 | 29.6 µM (≈ 9.99 µg/mL) | –
29 | COc1ccc2nc(C)cc(OCC(=O)c3ccc(F)cc3)c2c1 | 30.7 µM (≈ 9.99 µg/mL) | –
30 | COc1cccc(C(=O)COc2cc(C)nc3ccc(OC)cc23)c1 | 14.8 µM (≈ 4.99 µg/mL) | –
31 | COc1ccc2nc(C)cc(OCc3ccc(C(F)(F)F)cc3)c2c1 | 7.2 µM (≈ 2.5 µg/mL) | –
32 | COc1ccc2nc(C)cc(OCc3ccc(Br)c(Cl)c3)c2c1 | 1.6 µM (≈ 0.628 µg/mL) | –
33 | COc1ccc2nc(C)cc(OCC(=O)c3ccc(Cl)cc3)c2c1 | 12.9 µM (≈ 4.41 µg/mL) | –
34 | COc1ccc2nc(C)cc(OCc3ccccc3Cl)c2c1 | 18.8 µM (≈ 5.9 µg/mL) | –
35 | COc1ccc2nc(C)cc(OCc3ccccc3)c2c1 | 5.6 µM (≈ 1.56 µg/mL) | –
36 | COc1ccc2nc(C)cc(OCc3ccccc3F)c2c1 | 19.2 µM (≈ 5.71 µg/mL) | –
37 | COc1ccc2nc(C)cc(OCc3ccc(C(C)C)cc3)c2c1 | 1.9 µM (≈ 0.611 µg/mL) | CC50 at 72 h [3]: > 20 µM; CC50 at 72 h [4]: > 20 µM; Ratio [9]: 1.9; CC50 at 72 h [5]: 13.1 µM; CLint scaled at 2 µM [6]: 17.4 mL/min/kg; half-life at 2 µM [7]: 10 min; Ratio [10]: 1.9; CC50 at 72 h [8]: 13 µM; Ratio [11]: 1.9
38 | COc1ccc2nc(C)cc(OCc3cccc(Br)c3)c2c1 | 13.9 µM (≈ 4.98 µg/mL) | –
